Screening data as filed in PubChem BioAssay.
GRK2 aptamer HTS – inhibitors of human GRK2 displacing RNA aptamer; P25098; 330,000 compounds, 0.59% hits; bead flow cytometry, FAM-aptamer displacement from GRK2; inhibition of aptamer binding, % at 10 µM;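 active = inhibition of aptamer binding above 40%, roughly 3 SD of noise, on plates passing a quality check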;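 also: median bead fluorescence of bound FAM aptamer so fluorescent compounds give negative values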
DNMT1 inh – DNMT1 (human) enzyme inhibition; P26358; DNMT1 molecular beacon, Hinp1I cleavage, fluorescence; inhibition (reported as % activation of signal), % at 10 µM; 360,000 compounds, 0.83% hits; in the data active = inhibition above about 50%
STEP block – STEP (human) phosphatase inhibition; P54829; recombinant STEP, OMFP fluorogenic substrate, fluorescence; inhibition, % at 20 µM; 360,000 compounds, 0.25% hits; AID 588621;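 active = inhibition at 20 µM, scaled per plate between control wells, above about 37%, limit read from the data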;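 also: 0% = DMSO with enzyme and substrate and 100% = substrate only without enzyme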
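Material: STEP (striatal-enriched tyrosine phosphatase) enzyme, cell-free; Compound dosing: 20 µM single dose in 1% DMSO; Technique: fluorescence read at 480 nm ex / 540 nm em; Times: reaction 20 min, ambient temperature; Medium: 50 mM Bis-Tris pH 6.0 with 2.5 mM DTT and 0.005% Tween 20; Also added: OMFP at 25 µM.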
SUMO1 PPI mod – modulators of human SUMO1-mediated protein-protein interactions | 360,000 compounds, 0.33% hits | AID 602429 | inhibition, % at 20 µM | SUMO1 binding to a labelled peptide, TR-FRET, 1 h; in the data active = inhibition above about 37%
Scp1 inh – blocks human Scp-1 phosphatase activity. 340,000 compounds, 0.88% hits. Recombinant Scp1, phosphopeptide, malachite green phosphate absorbance. inhibition, % at 20 µM. Q9GZU7. AID 493091;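 active = inhibition above about 50% at 20 µM, limit read from the data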;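 also: plate controls were DMSO wells with enzyme for no effect and wells lacking enzyme for full effect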
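Incubation: 45 min enzyme reaction at room temperature / System: truncated SCP-1 phosphatase (76-261aa) / Reagent: Phospho 17-mer peptide substrate / Buffer or medium: Acidic Tris acetate buffer with magnesium and detergent / Signal: absorbance at 630 nm / Doses: one concentration, 20 µM, with 1.0% DMSO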
LMPTP block – LMPTP (human) inhibition. recombinant LMPTP-A, OMFP fluorogenic substrate, fluorescence intensity. AID 651560. 360,000 compounds, 0.22% hits. P24666. inhibition, % at 20 µM;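 active = compounds that cut the enzyme signal by at least half of the control window in the single-dose screen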;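 also: plate controls were DMSO wells with enzyme plus substrate for no effect and substrate without enzyme for full effect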
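Test system: LMPTP-A phosphatase enzyme. Amount: LMPTP-A at 0.625 nM final in the reaction. Reagent: OMFP substrate, 400 µM final. Times: 50 min at room temperature. Signal: endpoint fluorescence intensity from OMFP dephosphorylation. Read-out basis: % inhibition. Benchmarks: no-enzyme and uninhibited controls.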
Starred values were filed as active, the others as inactive; / = no result given. Hits are enriched below; roughly 2.1% of the tested compounds scored in any of these assays.

SMILES	GRK2 aptamer HTS	DNMT1 inh	STEP block	SUMO1 PPI mod	Scp1 inh	LMPTP block
CCOc1ccc(CCNC(=O)c2ccc(OCc3c(C)noc3C)cc2)cc1OCC	1	-2	0	2	-7	-1
Cc1ccc(OCc2nnc(SCC(N)=O)n2N)cc1	0	-1	-3	44*	-4	-1
O=C(c1cc(-c2ccncc2)nc2ccccc12)N1CCCC(C(F)(F)F)C1 (stereo not given)	/	1	-2	-4	/	-1
Cc1c(-c2ccc(Cl)cc2)oc(=O)c2c(N)n(-c3ccccc3)nc12	0	54*	0	-2	-21	2
O=C(CSc1nc(=O)n(CCN2CCOCC2)c2c1CCCC2)Nc1cccc([N+](=O)[O-])c1	2	-3	2	-27	-1	-1
COC(=O)c1cc(O)cc(OC)c1Oc1cc(C)cc(O)c1C(=O)O	24	16	2	44*	58*	11
Cc1nn(C)c(C)c1N1C(=O)c2cccc3c(N)ccc(c23)C1=O	4	93*	-150	-47	-11	-11
CC(NC(=O)CCC(=O)Nc1ccccc1O)c1ccccc1 (stereo not given)	2	-3	3	2	-11	-2
CC1(C(=O)Nc2ccc3c(c2)OCCO3)CN(S(C)(=O)=O)CC(=O)N1CCCN1CCOCC1 (stereo not given)	/	/	/	1	/	-2
O=C(CN1C(=O)NC2(CCCC2)C1=O)Nc1cc(Cl)ccc1Oc1ccccc1	0	-2	0	40*	-10	1
O=C(O)c1ccc(N=Nc2c(O)[nH]c3cc(Cl)ccc23)cc1	0	2	9	-8	56*	5
Cc1cc(NC(=O)C(C)SCC(=O)N(C)CC(=O)Nc2ccc(F)cc2)no1 (stereo not given)	1	0	-3	10	-4	1
COc1ccc(Nc2oc(COc3ccc(Cl)cc3)nc2C#N)cc1	1	0	-5	42*	-13	2
COc1ccc(S(=O)(=O)N2CCC(C(=O)N[C@@H](C)C(=O)NCc3ccccn3)CC2)cc1	/	0	-2	3	/	0
O=C(C[C@H]1CC[C@@H]2[C@H](COC[C@H](O)CN2Cc2cccc(F)c2)O1)NCc1cccc(F)c1	/	/	/	3	/	-2
COc1cc(NC(=O)CSCC(=O)Nc2cccc(C(F)(F)F)c2)c(Cl)cc1Cl	1	-3	0	44*	-15	2
COc1ccccc1C(=O)NNC(=O)CCC(=O)NCc1ccccc1	1	0	-1	-1	-9	-1
O=C(O)CN1C(=O)/C(=C\c2cc(Br)ccc2OCc2ccc(Cl)cc2Cl)SC1=S	0	95*	15	78*	31	67*
CCOC(=O)c1sc2nc(OCCN3CCOCC3)cc(C)c2c1N	/	/	/	10	/	57*
O=C(NC(=S)NC1CCSC1=O)c1ccccc1Cl (stereo not given)	1	3	4	3	-5	-1
CCC(C)[C@@H](CN)NCC1(c2ccccc2)CC1 (stereo not given in full)	0	0	-2	37*	5	-3
O=c1[nH]nc(CNc2ccc(C(F)(F)F)cc2)c2ccccc12	1	0	0	4	4	0
N/C(=N\OC(=O)CCCc1ccccc1)c1ccccc1	0	3	-2	7	-6	2
C[C@H]1CN([C@@H](C)CO)C(=O)CCCn2nncc2CO[C@H]1CN(C)S(=O)(=O)c1cccs1	/	1	-1	2	/	-3
Cc1noc(C)c1CSCC(=O)Nc1cc(S(=O)(=O)N2CCOCC2)ccc1OC(C)C	26	1	0	-2	-4	0
Cc1ccc(-c2ccc(/C=C3\C(=O)ON=C3c3ccccc3)o2)c([N+](=O)[O-])c1	0	54*	2	34	-1	0
COc1ccc(C(=O)N/N=C(\C)c2ccc(NC(=O)Cc3ccccc3)cc2)c(OC)c1	0	5	1	47*	-2	0
Cc1ccc(S(=O)(=O)/N=C2\C=C(Nc3ccc(O)cc3)C(=O)c3ccccc32)cc1	1	53*	4	12	-10	9
N#CN=CN1CC=C(c2ccc(Cl)cc2)CC1	/	1	1	-2	/	-1
